These results are taken from ChEMBL document CHEMBL4402517, “Rational modification of Mannich base-type derivatives as novel antichagasic compounds: Synthesis, in vitro and in vivo evaluation” (Bioorg Med Chem, 2019).

SMILES strings stand for the structures. Activity calls are given as the source filed them. The rule behind the calls is not given here.

The test system of series [1] is Trypanosoma cruzi. In words: Antitrypanosomal activity against Trypanosoma cruzi MHOM/Pe/2011/Arequipa;DTU 5 bloodstream trypomastigotes infected in BALB/c mouse assessed as reduction in serum Ig-G level in acute phase at 20 mg/kg/day, po administered for 5 consecutive days starting from day 8 post infection and measured at day 14 post infection by ELISA. Type of series: functional, organism-based. The procedure, abridged: (§1)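 Sera came from infected BALB/c mice (three per group) dosed orally at 20 mg/kg/day for 5 days. Sampling points: 2 days after treatment, the day before immunosuppression (acute only) and necropsy day. Anti-T. cruzi IgG was measured by indirect ELISA using parasite Fe-SOD as antigen, read as OD at 492 nm.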

The test system of series [2] is Trypanosoma cruzi. The series is described as follows: Antitrypanosomal activity against Trypanosoma cruzi IRHOD/CO/2008/SN3;DTU 1 amastigote forms measured after 72 hrs by Giemsa staining based assay. Type of series: functional, organism-based. The conditions noted are these: IRHOD/CO/2008/SN3;DTU 1, 72 h. The procedure, abridged: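 Vero cells (1 × 10^4/well, on coverslips) left to adhere 24 h at 37 °C, 5% CO2, then infected with trypomastigotes at MOI 10:1 for 24 h. Free parasites were removed by three PBS washes. Compounds at 3.1, 6.25, 12.5, 25 and 50 µM were incubated 72 h, and amastigotes were counted after Giemsa staining. Triplicates, two separate experiments; IC50 by nonlinear regression.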

The subject of series [3] is Trypanosoma cruzi. The series is described as follows: Antitrypanosomal activity against Trypanosoma cruzi MHOM/Pe/2011/Arequipa;DTU 5 bloodstream trypomastigote infected in BALB/c mouse assessed as parasite-free bone marrow in acute phase at 20 mg/kg/day, po administered for 5 consecutive days starting from day 8 post infection followed by cyclophosphamide induced immunosuppression on day 80 post infection measured after day 100 post infection by PCR method relative to control. It counts as functional. Put shortly: (§2)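 Female BALB/c mice (10–12 weeks, three per group) were infected i.p. with 5 × 10^5 Arequipa bloodstream trypomastigotes. Dosing was oral, 20 mg/kg/day for 5 days, as a suspension in 5% DMSO/0.5% HPMC. Cyclophosphamide 200 mg/kg i.p. was given at day 80 pi. At necropsy (day 100) tissues were tested by PCR on the splice leader region (primers TC/TC1, 300 bp). Scored as x/3 mice positive.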

The test system of series [4] is Trypanosoma cruzi. In words: Antitrypanosomal activity against Trypanosoma cruzi MHOM/Pe/2011/Arequipa;DTU 5 bloodstream trypomastigotes infected in BALB/c mouse assessed as reduction in serum Ig-G level in acute phase at 20 mg/kg/day, po administered for 5 consecutive days starting from day 8 post infection and measured at day 79 post infection by ELISA. It counts as functional, organism-based. Put shortly:
as §1

Series [5] relates to Trypanosoma cruzi. The series is described as follows: Antitrypanosomal activity against Trypanosoma cruzi MHOM/Pe/2011/Arequipa;DTU 5 bloodstream trypomastigote infected in BALB/c mouse assessed as parasite-free muscle in acute phase at 20 mg/kg/day, po administered for 5 consecutive days starting from day 8 post infection followed by cyclophosphamide induced immunosuppression on day 80 post infection measured after day 100 post infection by PCR method relative to control. Type of series: functional. Put shortly:
as §2

In series [6] the test system is Trypanosoma cruzi. In words: Antitrypanosomal activity against Trypanosoma cruzi MHOM/Pe/2011/Arequipa;DTU 5 epimastigote assessed as effect on D-lactate excretion at IC50 after 72 hrs by H NMR method relative to control. It counts as functional, organism-based. Put shortly:
(§3)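 Cells were spun at 800 × g for 10 min and culture supernatants analysed by 1H NMR. Catabolite peaks were expressed as % variation versus untreated parasites.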

Series [7] deals with Trypanosoma cruzi. In words: Antitrypanosomal activity against Trypanosoma cruzi MHOM/Pe/2011/Arequipa;DTU 5 bloodstream trypomastigote infected in BALB/c mouse assessed as parasite-free muscle in chronic phase at 20 mg/kg/day, po administered for 5 consecutive days starting from day 70 post infection followed by cyclophosphamide induced immunosuppression on day 80 post infection measured after day 100 post infection by PCR method relative to control. It counts as functional. Put shortly: as §2

The nature of series [8]: Toxicity in BALB/c mouse infected with Trypanosoma cruzi MHOM/Pe/2011/Arequipa;DTU 5 bloodstream trypomastigote assessed as decrease in serum creatine kinase muscle to brain ratio level in chronic phase at 20 mg/kg/day, po administered for 5 consecutive days starting from day 70 post infection and measured at day 76 post infection relative to control. It counts as organism-based. On the set-up: scale not given: the % may be the effect or the level left. The conditions noted are these: in vivo. Put shortly:
(§4)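 Female BALB/c mice (10–12 weeks, 14–20 g; groups of three) were infected i.p. with 5 × 10^5 Arequipa bloodstream trypomastigotes. Dosing was oral at 20 mg/kg/day for 5 days, from day 8 pi (acute) or day 70 pi (chronic), as a 2 mg/ml suspension in 5% DMSO/0.5% HPMC; controls received vehicle. Cyclophosphamide 200 mg/kg i.p. was given at day 80 pi. Serum was collected 2 days post-treatment and at necropsy by cardiac puncture and compared with infected untreated controls.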

A short description of series [9]: Toxicity in BALB/c mouse infected with Trypanosoma cruzi MHOM/Pe/2011/Arequipa;DTU 5 bloodstream trypomastigote assessed as increase in serum alanine aminotransferase level in chronic phase at 20 mg/kg/day, po administered for 5 consecutive days starting from day 70 post infection and measured at day 76 post infection relative to control. It counts as organism-based. The conditions noted are these: in vivo. The procedure, abridged: as §4

The subject of series [10] is Trypanosoma cruzi. The series is described as follows: Antitrypanosomal activity against Trypanosoma cruzi MHOM/Pe/2011/Arequipa;DTU 5 epimastigote assessed as effect on acetate excretion at IC50 after 72 hrs by H NMR method relative to control. It counts as functional, organism-based. The procedure, abridged: as §3
Series [11] relates to Trypanosoma cruzi. In words: Antitrypanosomal activity against Trypanosoma cruzi MHOM/Pe/2011/Arequipa;DTU 5 bloodstream trypomastigote infected in BALB/c mouse assessed as parasitemia reactivation in acute phase at 20 mg/kg/day, po administered for 5 consecutive days starting from day 8 post infection followed by cyclophosphamide induced immunosuppression on day 80 post infection by Neubauer chamber relative to control. It counts as functional. The procedure, abridged: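 Female BALB/c mice (three per group) were infected i.p. with 5 × 10^5 Arequipa bloodstream trypomastigotes and treated orally at 20 mg/kg/day for 5 days (vehicle 5% DMSO/0.5% HPMC). Once parasitemia was undetectable (day 80 pi), cyclophosphamide 200 mg/kg was given i.p. Bloodstream parasites were then counted to give % reactivation versus untreated controls.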

Series [12] can be described thus: Toxicity in BALB/c mouse infected with Trypanosoma cruzi MHOM/Pe/2011/Arequipa;DTU 5 bloodstream trypomastigote assessed as decrease in serum uric acid level in acute phase at 20 mg/kg/day, po administered for 5 consecutive days starting from day 8 post infection and measured at day 14 post infection by biochemical analysis relative to control. It counts as organism-based. On the set-up: scale not given: the % may be the effect or the level left. The conditions noted are these: in vivo. Put shortly:
as §4

In series [13] the test system is Trypanosoma cruzi. In words: Trypanocidal activity against Trypanosoma cruzi trypomastigote form infected in African green monkey Vero cells measured after 48 hrs by resazurin dye based assay. It counts as functional, organism-based.
Series [14] concerns Trypanosoma cruzi. The series is described as follows: Antitrypanosomal activity against Trypanosoma cruzi MHOM/Pe/2011/Arequipa;DTU 5 bloodstream trypomastigotes infected in BALB/c mouse assessed as reduction in serum Ig-G level in chronic phase at 20 mg/kg/day, po administered for 5 consecutive days starting from day 70 post infection measured at day 76 post infection by ELISA. Type of series: functional, organism-based. The procedure, abridged: as §1

Series [15] in a line: Toxicity in BALB/c mouse infected with Trypanosoma cruzi MHOM/Pe/2011/Arequipa;DTU 5 bloodstream trypomastigote assessed as decrease in serum urea level in acute phase at 20 mg/kg/day, po administered for 5 consecutive days starting from day 8 post infection and measured at day 14 post infection by biochemical analysis relative to control. Also noted: scale not given: the % may be the effect or the level left. Type of series: organism-based. The note with it: in vivo. The procedure, abridged: as §4

As for `O=C(CCN1CCN(c2ccc(C(F)(F)F)cc2)CC1)c1ccc(O)cc1`, the outcome in the series with Trypanosoma cruzi [1], in the series on Trypanosoma cruzi [4], with Trypanosoma cruzi [6], in the series with Trypanosoma cruzi [10] and with Trypanosoma cruzi [14] was Active. In addition, the IC50 with Trypanosoma cruzi [2] amounted to 6.6 µM; in the series on Trypanosoma cruzi [13], 9.4 µM. Further, the Activity is given as 13% in the series with Trypanosoma cruzi [3]; 13% in the series on Trypanosoma cruzi [5]; 50% in the series on Trypanosoma cruzi [7]; “<= 30%” in series [8]; above 40% in series [9]; 85% in the series on Trypanosoma cruzi [11]. Also, the Activity entry is on record as “<= 20%” in [12] and “<= 10%” in [15].
Regarding `O=C(Cn1ccnc1[N+](=O)[O-])NCc1ccccc1` [BENZNIDAZOLE], the result in the series with Trypanosoma cruzi [1], in the series on Trypanosoma cruzi [4], with Trypanosoma cruzi [6], with Trypanosoma cruzi [10] and in the series on Trypanosoma cruzi [14] was Active. Moreover, the values for the IC50 in the series with Trypanosoma cruzi [2] and in the series with Trypanosoma cruzi [13] were 4.4 µM and 4.1 µM, respectively. Further, the Activity was 25% with Trypanosoma cruzi [3]; 25% with Trypanosoma cruzi [5]; 38% in the series on Trypanosoma cruzi [7]; “<= 30%” in series [8]; above 40% in series [9]; 65% in the series with Trypanosoma cruzi [11]. Also, the Activity entry in [12] and in [15] was “<= 30%” throughout.
`O=C(CCN1CCN(c2ccc(Cl)cc2)CC1)c1ccc(O)cc1`: the result in the series on Trypanosoma cruzi [1], in the series with Trypanosoma cruzi [4], with Trypanosoma cruzi [6], in the series on Trypanosoma cruzi [10] and in the series on Trypanosoma cruzi [14] was Active. Besides, the IC50 with Trypanosoma cruzi [2] was determined as 4.5 µM; in the series with Trypanosoma cruzi [13], 6.8 µM. The Activity is 50% in the series with Trypanosoma cruzi [3]; 50% in the series with Trypanosoma cruzi [5]; 63% in the series on Trypanosoma cruzi [7]; “<= 30%” in series [8]; “<= 10%” in [9]; 25% in the series with Trypanosoma cruzi [11]. The Activity entry in series [12] and in series [15] was “<= 10%” throughout.
